From ChEMBL document CHEMBL3091463, “Cytotoxic ent-kaurane diterpenoids from Salvia cavaleriei” (J Nat Prod, 2013)
pIC50: −log10 of the molar value.

What was measured:
A549 = assay: Cytotoxicity against human A549 cells after 48 hrs by MTS assay; assay type: functional, cell-based; conditions: A549, 48 h
Summary of the method: (§1)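 Cells were kept in RPMI-1640 or DMEM with 10% FBS at 37 °C under 5% CO2 and seeded at 1 × 10^5 cells/mL, with adherent cells allowed 12 h to attach. Compounds were tested at 0.064, 0.32, 1.6, 8 and 40 μM, in triplicate, for 48 h at 37 °C. Cisplatin and paclitaxel were the positive controls. MTS was then added for 4 h and absorbance read at […]. IC50 was calculated by the Reed and Muench method.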

MCF7 = assay: Cytotoxicity against human MCF7 cells after 48 hrs by MTS assay; assay type: functional, cell-based; conditions: MCF7, 48 h; summary of the method: as §1
SMMC-7721 = assay: Cytotoxicity against human SMMC7721 cells after 48 hrs by MTS assay; assay type: functional, cell-based; conditions: SMMC-7721, 48 h; summary of the method: as §1
SW480 = assay: Cytotoxicity against human SW480 cells after 48 hrs by MTS assay; assay type: functional, cell-based; conditions: SW480, 48 h; summary of the method: as §1
[1] = Cytotoxicity against human BEAS2B cells after 48 hrs by MTS assay; assay type: cell-based; conditions: BEAS-2B
HL-60 = assay: Cytotoxicity against human HL60 cells after 48 hrs by MTS assay; assay type: functional, cell-based; conditions: HL-60, 48 h; summary of the method: as §1

SMILES | pIC50 (A549) | pIC50 (MCF7) | pIC50 (SMMC-7721) | pIC50 (SW480) | pIC50 [1] | pIC50 (HL-60)
CCOC[C@@H]1C(=O)[C@@]23[C@H](O)C[C@@H]4C(C)(C)[C@@H](OC(C)=O)CC[C@@]4(C)[C@@H]2C(=O)C[C@@H]1[C@H]3O | < 5.00 | < 5.00 | < 5.00 | < 5.00 | < 5.00 | < 5.00
C=C1C(=O)[C@@]23[C@H](O)C[C@@H]4C(C)(C)[C@@H](OC(C)=O)CC[C@@]4(C)[C@@H]2C=C[C@@H]1[C@H]3O | 5.51 | 5.77 | 5.55 | 5.55 | 6.06 | 5.68
C=C1C(=O)[C@@]23[C@H](O)C[C@@H]4C(C)(C)[C@@H](OC(C)=O)CC[C@@]4(C)[C@@H]2C(=O)C[C@@H]1[C@H]3O | 5.57 | 5.60 | 5.52 | 5.80 | 5.70 | 5.55
CC(=O)O[C@H]1C(=O)[C@@]2(C)[C@H]([C@H](OC(=O)c3ccccc3)[C@]3(O)C[C@H](OC(=O)[C@H](O)[C@@H](NC(=O)c4ccccc4)c4ccccc4)C(C)=C1C3(C)C)[C@]1(OC(C)=O)CO[C@@H]1C[C@@H]2O [PACLITAXEL] | > 8.10 | > 8.10 | > 8.10 | > 8.10 | 6.24 | > 8.10
COC[C@H]1C(=O)[C@@]23[C@H](O)C[C@@H]4[C@@](C)(COC(C)=O)CCC[C@@]4(C)[C@@H]2C(=O)C[C@@H]1[C@H]3O | 5.52 | 5.70 | 5.46 | 5.59 | 5.52 | 5.55
CCOC[C@H]1C(=O)[C@@]23[C@H](O)C[C@@H]4C(C)(C)[C@@H](OC(C)=O)CC[C@@]4(C)[C@@H]2C(=O)C[C@@H]1[C@H]3O | 5.46 | 5.51 | 5.46 | 5.52 | 5.55 | 5.48
C=C1C(=O)[C@@]23[C@H](O)C[C@@H]4C(C)(C)[C@@H](OC(C)=O)CC[C@@]4(C)[C@@H]2[C@@H]2O[C@@H]2[C@@H]1[C@H]3O | 5.96 | 5.52 | 5.89 | 5.74 | 6.14 | 6.19
C=C1C(=O)[C@@]23[C@H](O)C[C@@H]4C(C)(C)C(=O)CC[C@@]4(C)[C@@H]2[C@H](O)C[C@@H]1[C@H]3O | < 5.00 | < 5.00 | < 5.00 | 5.09 | < 5.00 | < 5.00
C=C1C(=O)[C@@]23[C@H](O)C[C@@H]4C(C)(C)[C@@H](O)CC[C@@]4(C)[C@@H]2C(=O)C[C@@H]1[C@H]3O | < 5.00 | < 5.00 | < 5.00 | 5.12 | < 5.00 | < 5.00
COC[C@H]1C(=O)[C@@]23[C@H](O)C[C@@H]4C(C)(C)[C@@H](OC(C)=O)CC[C@@]4(C)[C@@H]2C(=O)C[C@@H]1[C@H]3O | 5.54 | 5.60 | 5.40 | 5.70 | 5.60 | 5.43
C=C1C(=O)[C@@]23[C@H](O)C[C@@H]4C(C)(C)[C@@H](OC(C)=O)CC[C@@]4(C)[C@@H]2[C@H](O)C[C@@H]1[C@H]3O | 5.46 | 5.47 | 5.96 | 5.85 | 5.55 | 5.60
C=C1C(=O)[C@@]23[C@H](O)C[C@@H]4C(C)(C)C(=O)CC[C@@]4(C)[C@@H]2C(=O)C[C@@H]1[C@H]3O | 5.19 | 5.51 | 5.31 | 5.66 | 5.51 | 5.48
C=C1C(=O)[C@@]23[C@H](O)C[C@@H]4[C@@](C)(COC(C)=O)CCC[C@@]4(C)[C@@H]2C(=O)C[C@@H]1[C@H]3O | 6.03 | 5.74 | 6.02 | 5.77 | 6.06 | 6.15
COC[C@@H]1C(=O)[C@@]23[C@H](O)C[C@@H]4[C@@](C)(COC(C)=O)CCC[C@@]4(C)[C@@H]2C(=O)C[C@@H]1[C@H]3O | < 5.00 | < 5.00 | < 5.00 | 5.17 | < 5.00 | < 5.00
C=C1C(=O)[C@@]23[C@H](O)C[C@@H]4C(C)(C)[C@@H](OC(C)=O)CC[C@@]4(C)[C@@H]2[C@@H](O)C[C@@H]1[C@H]3O | < 5.00 | < 5.00 | 5.42 | 5.26 | < 5.00 | 5.01
COC[C@@H]1C(=O)[C@@]23[C@H](O)C[C@@H]4C(C)(C)C(=O)CC[C@@]4(C)[C@@H]2C(=O)C[C@@H]1[C@H]3O | < 5.00 | < 5.00 | < 5.00 | < 5.00 | < 5.00 | < 5.00
